A selection: hits, their analogues and other compounds. The true share with any hit is near 2.9%.
DENV2 CPE: inhibitors of DENV2 cytopathic effect, primary screen, cell-based, plate reader, single concentration; AID 651640, 2012; hit rate 1.7% among 350,000; CPE inhibition, % at 9.99 µM; DENV2-infected cells, cytopathic effect rescue; in the data active = CPE inhibition above about 20%, passing the limit was not always enough; inconclusive = no clear call, values can overlap the other calls; tested in BHK-21 cells;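 also: 0% = median of neutral control wells and 100% = median of positive control wells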
S100A4 MyoIIA: inhibitors of S100A4-myosin IIA peptide binding, primary screen, biochemical, fluorescence polarization, TAMRA-MyoIIA peptide | AID 652163, 2013 | inhibition, % at 10.7 µM | Protein S100-A4 (Homo sapiens), P26447 | hit rate 0.14% among 360,000;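 active = mean inhibition of at least 70% across replicates, with every replicate also reaching that level; inconclusive = mean inhibition reaches 70% but some replicates fall short; inactive = mean inhibition below 70%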
Target sequence (P26447 whole entry, looked up): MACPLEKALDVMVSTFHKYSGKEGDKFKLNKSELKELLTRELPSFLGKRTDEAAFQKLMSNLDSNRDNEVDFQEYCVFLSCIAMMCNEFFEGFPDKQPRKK
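Test system: S100A4 monomer protein; Medium: HEPES pH 7.2 with CaCl2, KCl, NaCl, DTT, Triton; Probe or stimulus: TAMRA-labelled myosin IIA heavy-chain peptide probe, 5 nM; Doses: one dose per compound; Times: polarization read 5 min after assay mix addition, stable 5–60 min; Benchmarks: neutral control DMSO, positive control TFP.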
SIRT5 block: SIRT5 desuccinylase inhibitors, primary screen, biochemical, fluorescence imaging, single point, set 5; NAD-dependent protein deacylase sirtuin-5, mitochondrial (Homo sapiens), Q9NXA8; Purified SirT5, succinyl-peptide AMC, trypsin-coupled fluorescence; inhibition, % at 15 µM; hit rate 1.1% among 330,000; in the data active = inhibition above about 15%; inconclusive = no clear call, values can overlap the other calls
Target sequence (Q9NXA8 whole entry, looked up): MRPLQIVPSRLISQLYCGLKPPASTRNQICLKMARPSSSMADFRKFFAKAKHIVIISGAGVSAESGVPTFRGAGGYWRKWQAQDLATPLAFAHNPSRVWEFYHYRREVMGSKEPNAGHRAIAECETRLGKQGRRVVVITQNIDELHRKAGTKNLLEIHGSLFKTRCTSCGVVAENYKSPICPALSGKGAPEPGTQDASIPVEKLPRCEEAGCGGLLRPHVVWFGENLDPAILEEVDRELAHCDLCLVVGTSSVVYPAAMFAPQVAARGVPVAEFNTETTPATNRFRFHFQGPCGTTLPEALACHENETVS
Statin myotox sup: suppressors of statin myotoxicity in C2C12 myotubes, primary screen, cell-based, single point, plate reader; C2C12 myotubes + simvastatin, ATP luminescence, 48 h; scaled: DMSO 0, geranylgeraniol control 100; rescue of ATP level, % at 7.49 µM; hit rate 0.78% among 330,000; AID 602340, 2012;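 active = mean ATP rescue above about 67%, or every replicate alone reaching that limit, limit read from the data, passing the limit was not always enough; inconclusive = no clear call, values can overlap the other calls; inactive = mean under the limit and some replicate under it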;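 also: myotubes were challenged with 10 µM simvastatin during compound exposure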
PGC1a acetyl inh: inhibitors of PGC1a acetylation signal, primary screen, cell-based, U2OS, AlphaScreen, inhibitor mode. AID 651687, 2012. AlphaScreen anti-acetyl-lysine; with virally co-expressed GCN5 acetyltransferase. inhibition, % at 15.6 µM. hit rate 0.17% among 350,000;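 active = every replicate shows inhibition of at least 40%; inconclusive = mean inhibition at least 40% but some replicate below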;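 also: 0% = neutral control wells and 100% = positive control wells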
An asterisk follows results filed as active; ? = inconclusive; nt = not tested or not shown.

SMILES	DENV2 CPE	S100A4 MyoIIA	SIRT5 block	Statin myotox sup	PGC1a acetyl inh
CCC(=O)N(C)C[C@H]1Oc2cc(-c3ccccc3OC)ccc2S(=O)(=O)N([C@@H](C)CO)C[C@H]1C	6.0	3.5	-3.4	-19.1	5.7
COc1ccc(S(=O)(=O)Nc2ccc3c(c2)CC(=O)N([C@@H](C)CO)C[C@H](C)[C@H](CN(C)Cc2ccc4c(c2)OCO4)O3)cc1	28.2*	-2.6	3.6	1.6	-1.1
Cc1cccc(S(=O)(=O)N2CC[C@@H]3[C@H]2c2cc(-c4ccccc4F)ccc2N[C@@H]3CO)c1	40.0*	nt	nt	43.0	-0.5
Cc1ccccc1-c1cnc2c(c1)C(=O)N([C@H](C)CO)C[C@H](C)[C@@H](CN(C)C(=O)c1ccncc1)O2	-6.3	-9.6	-3.2	6.5	4.3
C[C@@H]1CCCCO[C@H](CN(C)C(=O)Cc2ccccc2)[C@@H](C)CN([C@H](C)CO)C(=O)c2cc(NS(=O)(=O)c3cn(C)cn3)ccc2O1	11.4	1.4	24.5*	-0.4	-3.7
COc1ccccc1CNc1ncccc1[N+](=O)[O-]	3.4	1.6	15.8*	-9.8	6.5
CCCCC[C@H](C)N1C[C@@H](COCc2ccccc2)Oc2cc(N3CC[C@H](N(C)C)C3)ccc2S1(=O)=O	61.0*	-2.2	-3.5	nt	nt
CCN1CCN(c2nc3sc4c(c3c3ncnn23)CC(C)CC4)CC1 (stereo unspecified)	nt	nt	nt	126.2*	6.1
COC(=O)C(C(=O)Nc1ccccc1C)C1CCCC1 (stereo unspecified)	nt	nt	nt	nt	5.0
CCN(CC)CCCNc1nc(N)c([N+](=O)[O-])c(NCCO)n1	4.9	0.4	-0.3	nt	-6.5
CO[C@@H]1CN(C)C(=O)c2cc(NS(=O)(=O)c3ccccc3Cl)ccc2OC[C@H](C)NC[C@H]1C	-4.2	14.1	-1.0	22.8	-4.8
COc1cc(-c2nc(-c3cccc(C)c3)no2)cc(OC)c1OC	nt	nt	nt	-11.7	3.5
O=C(COC(=O)CCc1c[nH]c2ccccc12)NCc1ccccc1	-11.0	-0.9	1.2	nt	nt
COc1ccc(NC(=O)C2CCN(S(=O)(=O)c3cccc4cccnc34)CC2)cc1OC	-6.0	1.1	nt	-9.5	-8.1
CCC(=O)N[C@@H]1C[C@@H]2O[C@@H](CO)CC[C@@H]2O[C@@H]1CCc1ccc(-c2cccc(OC)c2)cc1	18.8	1.2	0.5	nt	-4.0
COCC(=O)N(C)C[C@H]1Oc2cc(C#CC(C)C)ccc2S(=O)(=O)N([C@H](C)CO)C[C@H]1C	1.6	-3.4	3.1	-10.0	5.3
OC[C@@H]1[C@@H](c2ccccc2)C2(CN(CC3CCOCC3)C2)N1Cc1nccs1	51.1*	13.5	-0.1	nt	21.6
OC(CN1CCN(c2cccc(Cl)c2)CC1)c1ccccc1 (stereo unspecified)	9.0	0.0	-11.6	10.7	3.5
COCC(=O)N1CC(=O)N2[C@H](CO)[C@H](c3ccc(C#CCc4ccccc4)cc3)[C@@H]2C1	-16.0	-3.5	9.1	nt	-9.0
COc1ccc(S(=O)(=O)N2CC[C@@H]3[C@H]2c2cc(C#Cc4ccccc4OC)ccc2N[C@@H]3CO)cc1	45.9*	-7.2	13.2	-9.9	-8.6
Cc1ccc(S(=O)(=O)N[C@@H]2CC[C@@H](CCn3cc(C4CCCC4)nn3)O[C@@H]2CO)cc1	-6.2	2.4	-0.6	-5.0	-7.3
CN(C)CC(=O)N1[C@@H]2c3ccc(C4=CCCCC4)c(=O)n3C[C@H]1[C@H](CO)[C@H]2C(=O)NCC1CC1	3.2	6.1	-21.2	-2.6	nt
O=C1C[C@@H]2c3c(cccc3CN1Cc1ccccc1Cl)C[C@@H](O)[C@H]2O	-1.4	-4.4	-7.2	19.5	16.1
COc1cccc(C(CC(=O)NCc2ccco2)NS(=O)(=O)c2ccc(C)cc2)c1OC (stereo unspecified)	nt	nt	nt	99.7*	6.9
COc1ccc(NC(=O)N2CCC3(CC2)CN(C(C)=O)[C@@H](CO)c2[nH]c4cc(OC)ccc4c23)cc1	-4.2	-8.1	-3.2	nt	nt
SMILES	DENV2 CPE	S100A4 MyoIIA	SIRT5 block	Statin myotox sup	PGC1a acetyl inh
CCOc1ccccc1NC(=O)COC(=O)CC(C)(C)CC1=NS(=O)(=O)c2ccccc2N1	-8.1	-2.8	18.2*	-9.8	-2.8
Cc1c(C(=O)N2CCN(C)CC2)oc2c1C(=O)CC(C)(C)C2	-5.7	-1.9	0.6	-4.8	-0.7
C/C=C/C=C/C(=O)c1cc(C)c(OC(=O)CNC(=O)OC(C)(C)C)c(C)c1O	?	-13.5	nt	nt	nt
O=C(CSc1ccc2nnc(-c3ccccn3)n2n1)Nc1ccccc1	71.5*	-1.6	-0.2	1.5	4.2
COc1ccccc1C#Cc1ccc2c(c1)[C@@H]1[C@@H](CCN1C(=O)Cc1ccccc1)[C@H](CO)N2	42.2*	-13.0	8.0	nt	nt
CCN(CC)CCNc1nc2ccccc2n1C	nt	nt	nt	5.2	2.6
Cc1cccc(CNC(=O)Cn2ccc3cc(S(=O)(=O)N4CCCC4)ccc32)c1	1.6	-2.6	15.7*	2.8	-1.5
CO[C@@H]1CN(C)C(=O)c2ccc(NC(=O)NC(C)C)cc2OC[C@@H](C)N(CCC(F)(F)F)C[C@@H]1C	32.8*	-11.3	6.9	10.4	-1.7
O=C(/C=C/c1ccccc1Cl)NCc1ccccc1	nt	nt	nt	144.8*	6.4
O=C(CSc1nc(=O)[nH]c2c1CCCC2)Nc1ccc(F)cc1F	40.7*	-3.2	-1.6	5.0	-1.7
COc1ccc(C2CC(c3cccs3)=NN2C(=O)CN2CCCCC2)cc1 (stereo unspecified)	1.4	-1.8	32.6*	nt	-6.4
CC(C)CC#Cc1ccc2c(c1)O[C@@H](CN(C)C(=O)c1cccc(F)c1)[C@H](C)CN([C@@H](C)CO)S2(=O)=O	-1.3	8.3	21.7*	-28.1	7.9
Cc1ccc(S(=O)(=O)Nc2ccc3c(c2)CC(=O)N([C@@H](C)CO)C[C@H](C)[C@@H](CN(C)Cc2ccc(Cl)c(Cl)c2)O3)cc1	-8.4	-13.3	1.2	71.5*	2.0
C[C@@H]1CN([C@H](C)CO)C(=O)Cc2cc(NC(=O)CCN3CCOCC3)ccc2O[C@H]1CN(C)C(=O)Nc1cccc2ccccc12	-1.6	-10.0	4.5	16.8	-8.4
c1ccc(N2CCN(c3ccccc3)C2c2ccncc2)cc1	-2.5	-1.9	6.1	19.7	91.3*
COc1cccc(S(=O)(=O)N[C@@H]2CC[C@H](CC(=O)NC3CCC3)O[C@H]2CO)c1	1.4	1.3	-3.9	15.0	-2.0
Cc1ccc(S(=O)(=O)Oc2ccc(/C=N/N=C3/NC(=O)C(CC(=O)O)S3)cc2)cc1 (stereo unspecified)	-1.7	-1.7	28.4*	nt	9.5
CC(C)CC1NC(=O)c2ccccc2-n2c1nc1ccccc1c2=O (stereo unspecified)	39.7*	-1.4	2.0	nt	nt

Bioassay records: PubChem BioAssay, Broad Institute
